Reference: ChEMBL document CHEMBL1122958, “Angiotensin converting enzyme inhibitors. (Mercaptoaroyl)amino acids” (J Med Chem, 1985)

Tests used:
Rattus norvegicus = assay: Effective dose against ACE inhibitory activity in rat in vivo; assay type: functional
Method in brief: (§1)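 Conscious normotensive male rats with aortic and vena caval catheters (implanted ≥6 days before), restrained. Angiotensin I and II, 0.25 μg/kg iv, given at 10-min intervals as pressor challenges. Compound given once, generally orally, suspended in 0.5% gum tragacanth. AI repeated every 10 min for ≥2 h. Max inhibition is % of mean of two predose AI responses. Duration runs from dosing until inhibition falls below 30%. ED50 taken from dose–response plot as dose giving 50% inhibition.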

[1] = molecular target: T1, Angiotensin-converting enzyme (Oryctolagus cuniculus, UniProt P12822); assay: In vitro inhibitory activity against Angiotensin I converting enzyme
T1 sequence (P12822 whole entry): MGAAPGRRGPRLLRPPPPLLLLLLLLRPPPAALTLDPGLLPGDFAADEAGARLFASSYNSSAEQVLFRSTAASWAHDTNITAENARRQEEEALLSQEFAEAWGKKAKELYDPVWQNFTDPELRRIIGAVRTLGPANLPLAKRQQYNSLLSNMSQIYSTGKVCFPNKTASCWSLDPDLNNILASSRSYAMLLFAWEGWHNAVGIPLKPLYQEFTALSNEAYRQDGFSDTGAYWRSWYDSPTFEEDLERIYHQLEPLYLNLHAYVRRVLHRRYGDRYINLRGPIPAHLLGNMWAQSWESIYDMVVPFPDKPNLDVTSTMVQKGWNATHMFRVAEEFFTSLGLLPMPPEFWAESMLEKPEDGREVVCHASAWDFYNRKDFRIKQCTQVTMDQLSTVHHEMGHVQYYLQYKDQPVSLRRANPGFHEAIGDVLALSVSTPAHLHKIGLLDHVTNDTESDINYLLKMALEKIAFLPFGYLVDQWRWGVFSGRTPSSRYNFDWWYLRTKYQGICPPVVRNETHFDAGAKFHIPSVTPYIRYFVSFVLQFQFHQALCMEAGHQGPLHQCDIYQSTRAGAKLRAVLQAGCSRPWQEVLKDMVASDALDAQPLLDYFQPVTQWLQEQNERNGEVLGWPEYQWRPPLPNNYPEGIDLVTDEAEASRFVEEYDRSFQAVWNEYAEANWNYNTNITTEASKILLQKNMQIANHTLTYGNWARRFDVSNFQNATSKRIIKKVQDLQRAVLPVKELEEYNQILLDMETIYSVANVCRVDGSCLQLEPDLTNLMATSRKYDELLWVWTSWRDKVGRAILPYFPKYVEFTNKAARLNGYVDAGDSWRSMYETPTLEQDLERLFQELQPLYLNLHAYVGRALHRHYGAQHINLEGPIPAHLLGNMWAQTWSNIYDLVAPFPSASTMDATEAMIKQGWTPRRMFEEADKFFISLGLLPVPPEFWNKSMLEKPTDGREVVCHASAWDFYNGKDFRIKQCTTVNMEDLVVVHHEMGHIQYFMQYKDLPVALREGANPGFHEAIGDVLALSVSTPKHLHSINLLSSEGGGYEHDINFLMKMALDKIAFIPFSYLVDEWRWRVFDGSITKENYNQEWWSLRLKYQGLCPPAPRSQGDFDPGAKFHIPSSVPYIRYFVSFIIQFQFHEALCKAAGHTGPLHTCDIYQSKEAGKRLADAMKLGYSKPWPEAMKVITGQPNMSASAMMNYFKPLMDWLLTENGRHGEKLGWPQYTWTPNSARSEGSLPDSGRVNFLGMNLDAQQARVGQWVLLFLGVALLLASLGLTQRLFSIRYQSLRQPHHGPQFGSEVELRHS
Method in brief: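 Crude ACE from rabbit lung acetone powder, extracted in cold 0.05 M KH2PO4–0.03 M n-octyl-β-D-glucopyranoside pH 8.3, centrifuged 30000g, supernatant dialysed. Assay in 0.1 M KH2PO4–0.3 M NaCl–2% Me2SO, pH 8.3, 37 °C, substrate hippuryl-L-histidyl-L-leucine 2 mM; started by enzyme addition. Activity compared with and without inhibitor (in Me2SO). IC50 from one concentration–response curve per compound.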

[2] = molecular target: T2, Angiotensin-converting enzyme (Rattus norvegicus) (UniProt P47820); assay: In vivo mean duration for Angiotensin I converting enzyme inhibitory activity in 5 rats administered perorally at a dose of 10 mg/kg; assay type: functional, organism-based; design: dose 10 mg/kg; method in brief: as §1
T2 sequence (whole entry): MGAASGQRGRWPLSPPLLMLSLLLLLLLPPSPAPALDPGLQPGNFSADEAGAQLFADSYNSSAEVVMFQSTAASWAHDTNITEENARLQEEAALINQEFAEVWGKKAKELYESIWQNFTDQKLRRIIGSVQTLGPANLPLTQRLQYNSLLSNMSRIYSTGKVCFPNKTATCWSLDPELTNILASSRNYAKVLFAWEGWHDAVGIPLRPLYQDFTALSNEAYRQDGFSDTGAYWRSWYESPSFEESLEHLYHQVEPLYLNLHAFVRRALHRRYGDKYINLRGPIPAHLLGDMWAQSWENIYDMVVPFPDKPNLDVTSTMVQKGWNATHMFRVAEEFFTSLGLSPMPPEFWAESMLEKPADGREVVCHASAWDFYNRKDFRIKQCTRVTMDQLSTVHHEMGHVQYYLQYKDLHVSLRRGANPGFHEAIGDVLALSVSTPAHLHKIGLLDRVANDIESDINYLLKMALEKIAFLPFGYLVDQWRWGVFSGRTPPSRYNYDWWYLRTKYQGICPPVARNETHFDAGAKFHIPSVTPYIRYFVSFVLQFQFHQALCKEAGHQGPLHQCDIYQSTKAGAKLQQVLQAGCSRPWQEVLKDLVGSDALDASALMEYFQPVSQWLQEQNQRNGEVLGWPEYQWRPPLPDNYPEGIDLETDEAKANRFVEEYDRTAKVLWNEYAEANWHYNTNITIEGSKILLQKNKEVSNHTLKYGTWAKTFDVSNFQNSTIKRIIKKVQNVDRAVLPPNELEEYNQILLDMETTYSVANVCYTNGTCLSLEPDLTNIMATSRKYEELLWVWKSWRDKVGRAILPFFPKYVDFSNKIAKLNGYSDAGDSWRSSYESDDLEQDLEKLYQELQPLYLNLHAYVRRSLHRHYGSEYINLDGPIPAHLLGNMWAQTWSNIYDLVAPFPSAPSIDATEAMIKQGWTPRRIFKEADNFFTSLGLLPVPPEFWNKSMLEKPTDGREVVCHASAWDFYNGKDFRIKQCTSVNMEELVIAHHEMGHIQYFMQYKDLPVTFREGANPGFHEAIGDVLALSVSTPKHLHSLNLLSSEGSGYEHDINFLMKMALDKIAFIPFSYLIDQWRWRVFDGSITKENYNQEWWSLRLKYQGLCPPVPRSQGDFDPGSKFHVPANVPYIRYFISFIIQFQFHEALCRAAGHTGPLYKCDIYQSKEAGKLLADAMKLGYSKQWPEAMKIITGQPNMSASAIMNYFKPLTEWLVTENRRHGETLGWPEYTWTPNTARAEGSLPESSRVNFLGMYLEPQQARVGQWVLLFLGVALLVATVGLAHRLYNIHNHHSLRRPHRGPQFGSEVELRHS

[3] = molecular target: T2, Angiotensin-converting enzyme (Rattus norvegicus); assay: In vivo percent mean decrease in Angiotensin I converting enzyme inhibitory activity in 5 rats administered perorally at a dose of 10 mg/kg; assay type: functional, organism-based; design: dose 10 mg/kg; method in brief: as §1
[4] = molecular target: T2, Angiotensin-converting enzyme (Rattus norvegicus); assay: In vivo mean duration for Angiotensin I converting enzyme inhibitory activity in 2 rats administered perorally at a dose of 10 mg/kg; assay type: functional, organism-based; design: dose 10 mg/kg; method in brief: as §1
[5] = molecular target: T2, Angiotensin-converting enzyme (Rattus norvegicus); assay: In vivo percent mean decrease in Angiotensin I converting enzyme inhibitory activity in 2 rats administered perorally at a dose of 10 mg/kg; assay type: functional, organism-based; design: dose 10 mg/kg; method in brief: as §1
[6] = molecular target: T2, Angiotensin-converting enzyme (Rattus norvegicus); assay: In vivo mean duration for Angiotensin I converting enzyme inhibitory activity in 2 rats administered perorally at a dose of 1.5 mg/kg; assay type: functional, organism-based; design: dose 1.5 mg/kg; method in brief: as §1
[7] = molecular target: T2, Angiotensin-converting enzyme (Rattus norvegicus); assay: In vivo percent mean decrease in Angiotensin I converting enzyme inhibitory activity in 2 rats administered perorally at a dose of 1.5 mg/kg; assay type: functional, organism-based; design: dose 1.5 mg/kg; method in brief: as §1
[8] = molecular target: T2, Angiotensin-converting enzyme (Rattus norvegicus); assay: In vivo percent mean decrease in Angiotensin I converting enzyme activity in 2 rats administered perorally at a dose of 10 mg/kg; assay type: functional, organism-based; design: dose 10 mg/kg; method in brief: as §1
[9] = molecular target: T2, Angiotensin-converting enzyme (Rattus norvegicus); assay: In vivo for percent mean decrease in Angiotensin I converting enzyme inhibitory activity in 4 rats administered perorally at a dose of 1.5 mg/kg; assay type: functional, organism-based; design: dose 1.5 mg/kg; method in brief: as §1
[10] = molecular target: T2, Angiotensin-converting enzyme (Rattus norvegicus); assay: In vivo percent mean decrease in Angiotensin I converting enzyme inhibitory activity in a rat administered perorally at a dose of 10 mg/kg; assay type: functional, organism-based; design: dose 10 mg/kg; method in brief: as §1
[11] = molecular target: T2, Angiotensin-converting enzyme (Rattus norvegicus); assay: In vivo mean duration for Angiotensin I converting enzyme inhibitory activity in rat administered perorally at a dose of 10 mg/kg; assay type: functional, organism-based; design: dose 10 mg/kg; method in brief: as §1

SMILES | IC50 [1] [µM] | Mean duration [4] [min] | further results
COc1cccc(C(=O)N(CC(=O)O)C2CCCC2)c1S | 0.38 | – | ED50 (Rattus norvegicus): 0.8 mg/kg; Mean duration [2]: 4 h; Mean decrease [3]: 92%
O=C(O)CN(C(=O)c1ccccc1C(=O)O)C1CCCC1 | 100 | – | –
CC(C)c1cccc(C(=O)N(CC(=O)O)C2CCCC2)c1S | 120 | 0 | Mean decrease [5]: 23%
O=C(O)CN(C(=O)c1cccc(S)c1)C1CCCC1 | 25 | 0 | Mean decrease [5]: 13%
CCOC(=O)CN(C(=O)c1cc(Cl)cc(Cl)c1OC(C)=O)C1CCCC1 | 100 | – | –
O=C(O)CN(C(=O)c1cccc(F)c1S)C1CCCC1 | 0.55 | 105 | Mean decrease [5]: 84%
O=C(O)CN(C(=O)c1cccc(Cl)c1S)C1CCCC1 | 0.28 | – | ED50 (Rattus norvegicus): 0.3 mg/kg; Mean duration [2]: > 4 h; Mean decrease [3]: 85%
CC(=O)Sc1c(C)cccc1C(=O)N(CC(=O)O)C1CCCC1 | 2.2 | – | Mean duration [6]: 20 min; Mean decrease [7]: 35%
O=C(O)CN(C(=O)c1ccc(S)cc1)C1CCCC1 | 21 | – | –
CC(=O)Sc1ccccc1C(=O)N(CC(=O)O)C1CCCC1 | 9.1 | – | Mean duration [6]: 0 min; Mean decrease [7]: 25%
O=C(O)CN(C(=O)c1cc(Cl)cc(Cl)c1S)C1CCCC1 | 4.1 | – | –
O=C(O)CN(C(=O)c1cc(Cl)ccc1S)C1CCCC1 | 80 | 0 | Mean decrease [8]: 22%
CC(=O)Sc1ccc(C(=O)N(CC(=O)O)C2CCCC2)cc1 | 21 | – | –
O=C(O)CN(C(=O)c1cccc(C(F)(F)F)c1S)C1CCCC1 | 0.68 | 20 | Mean decrease [5]: 31%
O=C(O)CN(C(=O)c1ccccc1S)C1CCCC1 | 4.8 | – | Mean decrease [9]: 34%; Mean duration [6]: 35 min
O=C(O)CN(C(=O)c1cc(Cl)cc(Cl)c1O)C1CCCC1 | 100 | – | –
CC(C)(C)C(=O)Sc1ccccc1C(=O)N(CC(=O)O)C1CCCC1 | – | – | Mean duration [6]: 0 min; Mean decrease [7]: 19%
O=C(O)CN(C(=O)c1ccccc1[N+](=O)[O-])C1CCCC1 | 100 | – | Mean decrease [10]: 25%; Mean duration [11]: 0 min
CC(=O)Sc1c(F)cccc1C(=O)N(CC(=O)O)C1CCCC1 | 0.6 | 90 | Mean decrease [5]: 82%
CC(=O)Sc1cccc(C(=O)N(CC(=O)O)C2CCCC2)c1 | 28 | – | –
Cc1cccc(C(=O)N(CC(=O)O)C2CCCC2)c1S | 4.6 | 50 | Mean decrease [5]: 77%
